KDM4C inh: blocks human GASC-1 (KDM4C) demethylase activity; GST-KDM4C 2-372, H3K9me3 peptide, LANCE TR-FRET; Q9H3R0; inhibition, % at 12.5 µM; 96,000 tested, 0.15% active;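 active = mean replicate inhibition above about 25%, with at least 55% of replicates also reaching it, limit read from the data, passing the limit was not always enough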
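material = GST-tagged GASC-1 (JMJD2C) catalytic fragment, aa 2-372 | amount = enzyme final amount 10 nM | medium = HEPES buffer, pH 7.5, plus ascorbate | also added = H3K9me3 peptide substrate, Fe(II), 2-oxoglutarate | dosing = single dose | times = 30 min demethylation and 1 h detection at room temperature | detection = LANCE TR-FRET | read-out basis = Fall in 671/618 emission ratio as inhibition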
IDH1 R132H inh: inhibitors of human IDH1 R132H | O75874 | IDH1 R132H reductase, diaphorase/resazurin fluorescence, 60 min | inhibition, % at 10 µM | 70,000 tested, 0.18% active | AID 624101; in the data active = inhibition above about 34%;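 also: 0% = DMSO and 100% = no enzyme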
Target sequence (O75874 whole entry R132H): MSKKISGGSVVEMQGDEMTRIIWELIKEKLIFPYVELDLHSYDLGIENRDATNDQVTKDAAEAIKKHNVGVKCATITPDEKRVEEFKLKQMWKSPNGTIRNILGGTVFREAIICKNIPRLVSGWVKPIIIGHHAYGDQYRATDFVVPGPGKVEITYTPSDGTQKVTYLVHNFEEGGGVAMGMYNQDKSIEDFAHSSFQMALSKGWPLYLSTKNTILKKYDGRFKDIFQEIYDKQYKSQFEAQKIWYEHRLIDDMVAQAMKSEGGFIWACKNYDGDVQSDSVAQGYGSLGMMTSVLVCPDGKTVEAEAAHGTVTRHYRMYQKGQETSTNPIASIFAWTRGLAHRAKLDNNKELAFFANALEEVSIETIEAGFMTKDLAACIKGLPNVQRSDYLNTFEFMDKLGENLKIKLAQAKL
T cruzi growth: T. cruzi proliferation inhibition | 77,000 tested, 5.9% active | inhibition, % at 8.34 µM | T. cruzi beta-gal in NIH3T3, GalScreen luminescence, 90 h;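 active = mean inhibition above about 93%, with at least 55% of replicates each passing it, limit read from the data, passing the limit was not always enough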
Pf Dd2 growth: blocks growth of Plasmodium falciparum Dd2 parasites; AID 1159554; activity change, % at 10 µM; P. falciparum Dd2 growth, SYBR Green, 72 h; hits give low values; 94,000 tested, 2.3% active; in the data active = activity change below about -80%
The depositor's hits bear a star; · = no result given; ! = not active in a repeat. The list is not random: actives were taken first. Their share in the collection is about 5.8%.

SMILES	KDM4C inh	IDH1 R132H inh	T cruzi growth	Pf Dd2 growth
C[C@@H]1CCCCO[C@@H](CN(C)C(=O)NC2CCCCC2)[C@H](C)CN([C@@H](C)CO)C(=O)c2cc(NC(=O)Nc3ccc(C(F)(F)F)cc3)ccc2O1	1.2	·	87.4	-7.9
C[C@@H]1CN([C@@H](C)CO)C(=O)c2cc(NC(=O)Cn3cnnn3)ccc2O[C@@H]1CN(C)S(=O)(=O)c1ccc(Cl)cc1	0.1	14.0	36.4	-10.9
CN(C)CC#Cc1ccc([C@@H]2[C@@H](CO)N3CCCCN(C(=O)Nc4ccccc4F)C[C@H]23)cc1	3.6	·	-10.9	-1.9
COc1ccc2c3c(n(C)c2c1)[C@H](CO)NCC31CCN(Cc2ccc(-c3ccccn3)cc2)CC1	-1.2	·	·	-88.2*
Cc1ccc(S(=O)(=O)N(C)C[C@H]2OCCCC[C@H](C)Oc3ccc(NC(=O)NC4CCCCC4)cc3C(=O)N([C@@H](C)CO)C[C@H]2C)cc1	-0.5	·	24.9	-86.1*
C[C@@H]1CN([C@@H](C)CO)C(=O)c2cc(NS(=O)(=O)c3ccc(Cl)cc3)ccc2O[C@@H]1CN(C)S(=O)(=O)c1ccccc1	-0.3	0.8	38.3	29.7
C[C@H]1CN([C@@H](C)CO)C(=O)c2cccc(NC(=O)Nc3ccc(C(F)(F)F)cc3)c2O[C@@H]1CN(C)Cc1ccc2c(c1)OCO2	·	·	97.0	3.5
COc1ccc(S(=O)(=O)N(C)C[C@@H]2Oc3c(NC(=O)Nc4cccc5ccccc45)cccc3C(=O)N([C@@H](C)CO)C[C@H]2C)cc1	-0.6	2.3	·	·
O=C(CCCCCC(=O)Nc1ccccc1O)N/N=C/c1ccc(O)cc1O	·	-0.4	·	·
N#Cc1ccc(-c2ccc(C3[C@@H]4CN(C(=O)C5CC5)C[C@H]3N4)cc2)cc1 (some centres not stated)	-1.7	·	·	-88.1*!
COC(=O)C[C@H]1C[C@H]2c3cc(N(C)C)ccc3O[C@H]2[C@H](CO)O1	43.4*	-18.3	-35.6	-6.1
CCCNC(=O)N1CCC2(CC1)CN(Cc1cccc(F)c1)[C@H](CO)c1[nH]c3cc(OC)ccc3c12	0.1	·	·	-83.1*
CCC(=O)Nc1ccc2c(c1)OC[C@@H](C)N(CCc1ccccc1)C[C@H](C)[C@@H](OC)CN(C)C2=O	0.9	-0.5	58.0	-33.7
CO[C@H]1CN(C)C(=O)c2cc(NS(C)(=O)=O)ccc2OC[C@@H](C)N(Cc2cccnc2)C[C@H]1C	-0.3	0.3	45.5	·
Cc1cc(C)c(S(=O)(=O)N(CC(=O)Nc2ccccc2C(F)(F)F)C2CCCCC2)c(C)c1	·	-0.3	·	·
CCCc1cn(CC[C@H]2CC[C@@H](NS(=O)(=O)c3ccc(-c4ccccc4)cc3)[C@@H](CO)O2)nn1	-1.0	0.0	45.5	-93.7*
COCCNC(=O)C[C@@H]1C[C@H]2c3cc(N(C)C)ccc3O[C@H]2[C@H](CO)O1	38.8*	-0.5	·	-16.4
Nc1cc(=O)[nH]c(SCC(=O)N2CCN(c3ccccc3)CC2)n1	·	-0.9	·	·
C[C@@H]1CN([C@H](C)CO)C(=O)c2cccc(NC(=O)CCCCCC(=O)Nc3ccccc3N)c2O[C@H]1CN(C)Cc1ccc2c(c1)OCO2	-0.2	0.1	·	-90.5*
C[C@@H]1CN([C@@H](C)CO)C(=O)Cc2cc(NC(=O)C3CCCCC3)ccc2O[C@H]1CN(C)Cc1ccncc1	1.2	45.8*	61.6	-24.5
C[C@@H]1CN([C@H](C)CO)C(=O)c2cc(NC(=O)c3ccncc3)ccc2O[C@@H](C)CCCCO[C@@H]1CN(C)C(=O)Nc1cccc2ccccc12	-0.1	2.4	·	-90.2*
CCCN(C)C[C@H]1Oc2cc(C#Cc3cccnc3)ccc2S(=O)(=O)N([C@@H](C)CO)C[C@H]1C	-0.9	-5.3	14.9	-84.4*
CCCNC(=O)[C@@H]1[C@@H](CO)[C@@H]2Cn3c(ccc(-c4ccccc4)c3=O)[C@@H]2N1C(=O)c1ccccc1F	-0.2	·	-27.8	1.7
CC(C)NC(=O)N1CCCCN2[C@H](C1)[C@H](c1ccc(C#Cc3ccccc3F)cc1)[C@@H]2CO	-1.4	·	69.8	0.9
COc1ccc(-c2ccc(C3[C@H]4CNC[C@@H]3N4C(=O)Nc3ccc(C(F)(F)F)cc3)cc2)cc1 (some centres not stated)	-0.6	·	·	-84.1*!
SMILES	KDM4C inh	IDH1 R132H inh	T cruzi growth	Pf Dd2 growth
O=C(c1ccccc1F)N1CC[C@@H]2[C@H]1c1cc(-c3ccc(F)cc3)ccc1N[C@@H]2CO	-0.9	·	93.5	5.1
O=C(C[C@@H]1CC[C@H]2[C@@H](COC[C@@H](O)CN2Cc2ccc(Oc3ccccc3)cc2)O1)N1CCN(c2ccccc2)CC1	-2.2	·	33.8	-25.8
C[C@@H]1CN([C@H](C)CO)C(=O)c2cccc(NC(=O)CCCCCC(=O)Nc3ccccc3N)c2O[C@@H]1CN(C)C(=O)Nc1ccc2c(c1)OCO2	-1.0	·	·	-82.0*
C[C@@H]1CCCCO[C@@H](CN(C)C(=O)Nc2cccc3ccccc23)[C@@H](C)CN([C@@H](C)CO)C(=O)c2cc(NC(=O)Cc3ccccc3)ccc2O1	-0.2	-1.3	·	-91.9*
CO[C@H]1CN(C)C(=O)c2ccc(NC(=O)c3cccc(F)c3)cc2OC[C@H](C)N(C)C[C@H]1C	37.7*	2.3	-36.2	-52.1
Cc1noc(C)c1S(=O)(=O)N(C)C[C@@H]1OCCCC[C@H](C)Oc2ccc(NC(=O)Nc3ccccc3)cc2C(=O)N([C@H](C)CO)C[C@H]1C	0.0	0.4	·	-83.0*
C[C@H]1CN([C@@H](C)CO)C(=O)c2c(c3ccccc3n2C)-c2ccccc2CO[C@@H]1CN(C)Cc1ccc(Cl)c(Cl)c1	-10.8	·	·	-87.7*
O=C(Cn1ccc([N+](=O)[O-])n1)N1CCOCC1	·	-0.2	·	·
COCC(=O)N1CC2(C1)CN(Cc1ccccc1F)[C@H](CO)c1[nH]c3cc(OC)ccc3c12	-1.0	·	·	-88.4*
Fc1ccc(-c2ccc(C3[C@@H]4CN(Cc5cccc(F)c5)C[C@H]3N4)cc2)cc1 (some centres not stated)	1.7	·	·	-20.7
COc1ccc(-c2ccc3c(c2)O[C@@H](CN(C)C(=O)c2ccccc2F)[C@@H](C)CN([C@H](C)CO)S3(=O)=O)cc1	-3.5	-2.2	85.6	-73.0
COCC(=O)N1CC2(C1)CN(Cc1cc(F)ccc1F)[C@H](CO)c1[nH]c3cc(OC)ccc3c12	-1.2	·	·	-87.2*
COc1ccc(C#Cc2ccc([C@@H]3[C@@H](CO)N4C(=O)CN(C(=O)c5ccccc5)C[C@H]34)cc2)cc1	-4.7	·	·	-87.0*
COc1ccc(S(=O)(=O)N(C)C[C@@H]2OCCCC[C@@H](C)Oc3ccc(NC(=O)Nc4ccc5c(c4)OCO5)cc3C(=O)N([C@H](C)CO)C[C@@H]2C)cc1	6.0	·	36.7	-84.3*

Screening data deposited in PubChem BioAssay by Broad Institute.
